Sampled rows, rich in hits. Any-hit rate of the full collection: about 3.9%.
ANO1 block: TMEM16A chloride channel inhibitors, primary screen, cell-based, HTS; Anoctamin-1 (Mus musculus), Q8BHY3; HEK293 TMEM16A/YFP iodide influx fluorescence, ionomycin; normalized B-score (activity score, 25-100; higher = stronger inhibition) at 10 µM; actives 1.2% (n = 310,000); AID 588511, 2011;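 active = ratio plate-corrected score three or more library SD toward inhibition, starting fluorescence score within five deviations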;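 note: score derived from kinetic fluorescence span divided by baseline fluorescence per well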
TAAR1 antag: human TAAR1 antagonists, primary screen, Fluo-8 calcium fluorescence, CHO RD-HGA16 cells | AID 624466, 2012 | Trace amine-associated receptor 1 (Homo sapiens), Q96RJ0 | antagonist | inhibition, % at 3 µM | actives 1.5% (n = 360,000);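 active = inhibition above a per-plate cutoff, the mean inhibition of test compounds on that plate plus 3 SD, cut at about 49% in these data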;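 note: 0% = DMSO plus EC80 beta-PEA response and 100% = DMSO alone without agonist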
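Material: CHO RD-HGA16 cells bearing hTAAR1; compound dosing: one-point dosing, 3 µM nominal final; schedule: dye loading 75 min at 37 °C, then 30 min room temperature; measured by: calcium fluorescence with Fluo-8; control set: vehicle and agonist controls; replication: n of 1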
CRFR2-BP ag: agonists of CRF-BP/CRF-R2 complex, primary screen, cell-based, HEK293, calcium dye fluorescence, uHTS | calcium dye fluorescence (FLIPR); percent of saturating CRF peptide response | activation, % at 13.2 µM | AID 588473, 2011 | actives 0.46% (n = 350,000);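 active = activation of at least 50%, plus an integration ratio under a set limit after plate pattern correction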;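 note: plate controls were neutral control wells without compound for no effect and CRF at EC100 for full effect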
CRFR2-BP antag: antagonists of CRF-BP/CRF-R2 complex, primary screen, cell-based, HEK293, calcium dye fluorescence, uHTS. CRF-induced calcium fluorescence. inhibition, % at 11.8 µM. actives 0.59% (n = 350,000). AID 588475, 2011;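 active = inhibition of the ligand-induced calcium signal above about 50% at the single tested concentration, limit read from the data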
TAAR1 ag: human TAAR1 agonists, primary screen, Fluo-8 calcium fluorescence, CHO RD-HGA16 cells; Trace amine-associated receptor 1 (Homo sapiens), Q96RJ0; vehicle wells 0%, saturating PEA agonist 100%; activation, % at 3 µM; actives 0.99% (n = 360,000);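 active = activation above the mean activation of all test compounds in the run plus 3 SD, cut at about 38% in these data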
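Test system: RD-HGA16 (CHO) cells co-expressing Gα16 and hTAAR1 / Benchmarks: DMSO vehicle as 0%, PEA at EC100 as 100% / Repeats: no replicates (n 1) / Measure: % activation from peak over basal fluorescence ratio, DMSO-to-PEA scaled / Timing: 17-24 h plating, Fluo-8 75 min 37 °C, 30 min RT / Technique: kinetic Fluo-8 calcium fluorescence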
TMEM16A act: TMEM16A chloride channel activators or potentiators, primary screen, cell-based, HTS | Anoctamin-1 (Mus musculus), Q8BHY3 | HEK293 TMEM16A/YFP-H148Q/I152L, iodide quench fluorescence; stronger effect = lower value | B-score at 10 µM | actives 0.3% (n = 340,000) | AID 623877, 2012;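 active = fluorescence-ratio B-score plate-corrected deviation score at least 3 library SD below zero, with starting fluorescence score within 5 deviations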;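 note: channel opened by trigger with iodide after compound preincubation; score built on the fluorescence ratio of max minus min over baseline; more negative score means more quench and so TMEM16A activation or potentiation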
TAAR1 nonsel count: nonselective antagonists in TAAR1 counter-screen cells, counter-screen for hTAAR1 antagonist project, cell-based, fluorescence, calcium; actives 77% (n = 2,400); inhibition, % at 3 µM; counterscreen cell line, antagonist mode; shares compounds with TAAR1 antag; in the data active = inhibition above about 22%;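 note: CHO-Ga16 host cells stimulated with ATP at an EC80 level; 0% = agonist EC80 plus vehicle and 100% = vehicle without agonist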
TAAR1 antag conf: human TAAR1 antagonists, retest of hits, confirmation, cell-based, fluorescence | shares compounds with TAAR1 antag | inhibition, % at 3 µM | actives 40% (n = 2,400) | TAAR1-expressing cells, fluorescence antagonist read-out; in the data active = inhibition above about 49%;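 note: CHO-Ga16 host cells challenged with agonist PEA near its EC80; 0% = agonist at EC80 plus vehicle and 100% = vehicle with no agonist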
Ga16 ag counter: calcium activation in Ga16-expressing cells, counter-screen for TAAR1 antagonist project, cell-based, fluorescence. shares compounds with TAAR1 antag. agonist counterscreen. activation, % at 3 µM. actives 18% (n = 2,400). AID 651953, 2012; in the data active = activation above about 12%;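 note: 0% = vehicle wells and 100% = saturating stimulus response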
TAAR1 ag count: TAAR1 activation by candidate antagonists – cell-based, fluorescence, counter-screen for TAAR1 antagonist project; AID 651955, 2012; hTAAR1 cell line, agonist mode; actives 2% (n = 2,400); shares compounds with TAAR1 antag; activation, % at 3 µM; in the data active = activation above about 37%;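 note: CHO cells stably expressing TAAR1 with calcium dye readout; 0% = DMSO vehicle and 100% = full agonist response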
The depositor's hits bear a star; i = inactive; x = no result given.

SMILES | ANO1 block | TAAR1 antag | CRFR2-BP ag | CRFR2-BP antag | TAAR1 ag | TMEM16A act | TAAR1 nonsel count | TAAR1 antag conf | Ga16 ag counter | TAAR1 ag count
COc1ccc(C2=NOC(Cn3nc(C(=O)NCc4cccs4)cc3-c3ccccc3)C2)cc1 (stereo unspecified) | i | 77.2* | 0.7 | 7.2 | 15.8 | i | 39.8* | 50.5* | 8.1 | 5.9
O=C(c1cc(-c2ccncc2)nc2ccccc12)N1CCN(S(=O)(=O)/C=C/c2ccccc2)CC1 | i | 69.6* | 0.1 | -1.3 | 21.3 | i | 28.8* | 45.4 | 8.8 | 7.5
CC(=O)c1cc(Cl)ccc1OCc1cccc(S(=O)(=O)N2CCOCC2)c1 | i | 90.7* | -0.7 | 17.3 | 14.4 | i | 34.6* | 55.1* | 12.8* | 9.3
COc1ccc(-c2nc3cccc(C)n3c2NCC2CCCO2)cc1O (stereo unspecified) | i | 65.1* | -2.7 | -1.7 | 15.2 | i | 26.7* | 47.7 | 8.1 | 8.0
Nc1nc(/C=C/c2cccnc2)nc(-c2ccccc2O)n1 | i | 67.0* | 1.3 | -16.2 | 33.1 | i | 32.4* | 57.5* | 14.5* | 18.1
O=C(CCNC(=O)c1ccc(Cl)cc1)Nc1ccc(F)cc1F | i | 27.6 | 1.5 | 1.1 | -1.5 | i | x | x | x | x
Cc1ccc(N(C(=O)c2csnn2)C(C(=O)NC2CCCC2)c2cccnc2)c(C)c1 (stereo unspecified) | i | -16.8 | 0.5 | -5.9 | 1.7 | i | x | x | x | x
CCn1nc(Cc2cccc3ccccc23)c(C#N)c1N | i | -11.2 | -0.6 | 1.1 | 11.8 | i | x | x | x | x
O=c1[nH]c(CSc2ncnc3sccc23)nc2ccccc12 | i | 4.9 | -0.7 | -4.3 | -0.6 | i | x | x | x | x
COc1ccc2[nH]c3c(=O)n(/N=C/[C@H]4C(C)C=C(C)CC4C)c(=O)[nH]c3c2c1 (stereo partly specified) | i | 60.2* | -0.3 | 7.8 | 18.3 | -15.8* | 34.4* | 48.2 | 9.2 | 10.3
CCc1ccc(NC(=O)Cn2cnc3c(=O)n(C)c(=O)n(C)c32)cc1 | i | -15.1 | -1.9 | 11.5 | 0.0 | i | x | x | x | x
CCOC(=O)c1c(C)[nH]c(C)c1C(=O)CSc1nc2ccccc2c(=O)n1-c1ccccc1C | i | 56.8* | 3.6 | -15.5 | 13.8 | i | 26.0* | 47.2 | 7.1 | 13.8
Cc1cc(/C=N\NC(=O)c2cccs2)c(C)n1-c1ccc2ncccc2c1 | i | 102.5* | -0.9 | -9.8 | 10.1 | i | 33.9* | 98.1* | 12.0* | 11.6
CCOC(=O)CC(=O)CSc1nc2sc(C)cc2c(=O)n1Cc1ccco1 | i | 8.0 | -0.4 | 29.3 | 1.6 | i | x | x | x | x
O=C(Nc1ccc2c(c1)CCCN2C(=O)c1ccco1)c1cc([N+](=O)[O-])ccc1Cl | i | 61.3* | 1.3 | 20.9 | 7.1 | i | 25.6* | 34.1 | 4.9 | 1.9
Oc1c(N=NC(=S)Nc2ccccc2F)c2ccccc2n1Cc1ccccc1F | i | 54.4* | 0.8 | 11.1 | 7.4 | i | -2.4 | 29.7 | 4.5 | 4.4
COc1ccccc1CNC(=O)COC(=O)c1cccnc1SCC(=O)NCc1ccccc1OC | i | 74.6* | 0.3 | 16.3 | 12.7 | i | 30.6* | 51.5* | 7.5 | 6.4
COc1ccccc1N1CCN(C(=O)c2cc(S(=O)(=O)N3CCCCC3)ccc2C)CC1 | x | 24.3 | -2.2 | -7.3 | 11.4 | i | x | x | x | x
O=C(Nc1ccc(C(=O)O)cc1)/C(=C\C=C\c1ccccc1)NC(=O)c1ccccc1Cl | i | 58.2* | -0.9 | 7.0 | 2.7 | i | 22.6* | 29.6 | 6.2 | 6.4
Cc1c(-c2ccccc2)oc2c(C(=O)OCC(=O)Nc3cccc(F)c3)cccc2c1=O | i | 63.3* | 0.9 | 2.2 | 11.8 | i | 33.5* | 64.4* | 7.6 | 3.4
O=[N+]([O-])c1cc(C(F)(F)F)cc([N+](=O)[O-])c1NCCN1CCNCC1 | i | -2.0 | 0.8 | 5.2 | 0.0 | i | x | x | x | x
CSc1nc(S(=O)(=O)c2ccccc2)c(Cl)s1 | i | 12.1 | -3.0 | 22.4 | -2.2 | i | x | x | x | x
CCCNC(=O)C1(C)CCN(C(=O)c2ccc3c(c2)CCO3)C1 (stereo unspecified) | x | 2.7 | x | x | 0.2 | x | x | x | x | x
COc1ccc(CCNC(=O)c2ccc(-c3ccc([N+](=O)[O-])cc3)o2)cc1OC | i | 61.1* | 0.3 | 6.8 | 13.0 | i | 22.0* | 34.4 | 11.1 | 9.6
O=C(COC(=O)CC1SC(N2CCCC2)=NC1=O)Nc1ccc(Br)cc1 (stereo unspecified) | x | -33.9 | 3.7 | 4.6 | 7.2 | i | x | x | x | x
Cn1c(=O)n(CCc2ccccc2)c(=O)c2c1nc1n2CCCN1Cc1ccccc1 | i | 16.0 | 0.4 | 10.6 | 14.1 | i | x | x | x | x
COc1ccc(CNn2c(-c3cccc(C)c3)nc3ccccc3c2=O)cc1OC | i | 58.7* | -1.2 | -14.6 | 17.2 | i | 24.3* | 46.6 | 5.6 | 3.5
Cn1nnnc1SCc1ccc(CSc2nnnn2C)cc1 | i | 2.7 | 0.3 | 23.5 | 2.1 | i | x | x | x | x
C=CCNC(=S)NNC(=O)c1ccncc1 | i | -16.0 | -0.1 | 15.7 | 3.9 | i | x | x | x | x
Cc1ccc(CNC(=O)c2cc(-c3ccccc3C)nn2CC2CC(c3cccnc3)=NO2)cc1 (stereo unspecified) | x | 63.9* | 0.6 | 8.2 | 12.1 | i | 26.4* | 34.4 | 5.5 | 9.5

From PubChem
